# Results gathered from unrelated publications.
# TYK2: Non-receptor tyrosine-protein kinase TYK2 (TYK2, Homo sapiens, UniProt P29597)
# TYK2 JH1: Non-receptor tyrosine-protein kinase TYK2, JH1 (TYK2, Homo sapiens, UniProt P29597)
# TYK2 JH2: Non-receptor tyrosine-protein kinase TYK2, JH2 (TYK2, Homo sapiens, UniProt P29597)
Compound,target,effect on,mode,technique,concentration,quantity,result
N#CCCc1ccc2c(c1)-c1[nH]c3ccc([N+](=O)[O-])cc3c1CC(=O)N2,TYK2,cell-free assay,,,0.5 µM,remaining signal,48.1%
C[C@H]1CCN(c2nccc(-c3cnn4ncccc34)n2)C1,TYK2,binding,,,1 µM,remaining binding,51%
Cc1ccc(C(=O)NCc2ccsc2)cc1C#Cc1cn(C(C)C)c2ncnc(N)c12,TYK2,enzyme activity,inhibitor,,1 µM,activity vs control,49%
CN(C)c1nccc(-c2cnc3ncccn23)n1,TYK2 JH1,cell-free assay,,competition with immobilised ligand,1 µM,remaining binding,83%
CC(C)(C)c1nc2c(s1)c1nc(N)ncc1c1ccc(NS(=O)(=O)c3c(F)cccc3F)c(F)c12,TYK2,enzyme activity,inhibitor,radiometric,1 µM,remaining activity,92%
Cc1cc(NC(=O)c2cccc3cc(-c4cccc5[nH]nc(N)c45)ccc23)ccc1F,TYK2,enzyme activity,inhibitor,,0.1 µM,activity vs control,94%
COCCOc1nc(-c2ccc(Cl)nc2)nc2c1CN(C(=O)c1ncn3ccccc13)CC2,TYK2 JH1,cell-free assay,,competition with immobilised ligand,0.1 µM,remaining binding,100%
CS(=O)(=O)Nc1cccc(-c2csc(NC(=O)CSc3nc4nccnc4c(=O)n3CCc3ccccc3)n2)c1,TYK2,enzyme activity,inhibitor,,10 µM,inhibition,-1%
CNC(=O)c1cc(Oc2ccc(NC(=O)Nc3ccc(Cl)c(C(F)(F)F)c3)cc2)ccn1,TYK2,cell-free assay,,,0.5 µM,remaining signal,98.9%
CN([C@@H]1CCc2c(CC(=O)O)c3ccccc3n2C1)S(=O)(=O)c1ccc(F)cc1,TYK2 JH1,cell-free assay,,competition with immobilised ligand,1 µM,remaining binding,100%
N[C@H]1CCN(c2nccc(-c3cnn4ncccc34)n2)C1,TYK2 JH1,cell-free assay,,,1 µM,remaining signal,76%
CCOC(=O)c1cc2cc(-c3cc(C(=O)NCc4ccc(C(=O)O)cc4)nn3C)ccc2[nH]1,TYK2 JH1,cell-free assay,,competition with immobilised ligand,0.1 µM,remaining binding,90%
Nc1ncnc2occ(-c3ccc(NC(=O)Nc4cc(C(F)(F)F)ccc4F)cc3)c12,TYK2 JH2,cell-free assay,inhibitor,,20 µM,remaining signal,100%
CC(=O)N1CCC(c2ccc(C(=O)NC3=NCCN3)cc2C(F)(F)F)CC1,TYK2 JH1,cell-free assay,,competition with immobilised ligand,1 µM,remaining binding,100%
COc1cc2ncnc(Nc3ccc(Oc4ccccc4)cc3C)c2cc1OC,TYK2,enzyme activity,inhibitor,,1 µM,inhibition,7%
CCC(=N\O)/C(C)=C/c1ccc(F)cc1,TYK2 JH2,cell-free assay,,competition with immobilised ligand,1 µM,remaining binding,73%
O=C(Nc1cnn(-c2csc(C(=O)NC3COC3)c2)c1)Nc1ccccc1Cl,TYK2,enzyme activity,inhibitor,,5 µM,remaining activity,95.9%
O=C(NCc1ncc(C(F)(F)F)cc1Cl)c1ccc2c(c1)C1(CCS(=O)(=O)CC1)[C@H](C1CC1)N2S(=O)(=O)c1ccc(F)cc1,TYK2 JH2,cell-free assay,,competition with immobilised ligand,1 µM,remaining binding,79%
CN(c1nccc(-c2cnn3ncccc23)n1)C1CC1,TYK2,binding,,,1 µM,remaining binding,100%
